Laboratory results reported in ChEMBL document CHEMBL5724801, “EUbOPEN Chemogenomics Library - Multiplex” (2024).
Values joined by “and” are separate entries in the source; they are usually repeats but may differ in a detail not shown here. Identical values can stand only once.

System: Fibroblast
Experiment: Multiplex assay against human fibroblast
Type: toxicity, cell-based
Summary of the method: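 Per cents of healthy-nucleus cells form the tubulin, mitochondrial-mass and membrane-permeability phenotype values. Live cells were stained at seeding with Hoechst33342, BioTracker Green Microtubule Cytoskeleton Dye, MitoTracker Red and Annexin V Alexa Fluor 680. After compound addition they were imaged on a CQ1 microscope at 37°C and 5% CO2, and CellPathfinder machine-learning gating split them into Hoechst high-intensity objects or normal cells, normal cells into healthy, pyknosed or fragmented nuclei, and pyknosed cells into mitotic or apoptotic.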

[1] = 12 h, 1 µM, compound concentration 1 uM
[2] = 12 h, 10 µM, compound concentration 10 uM
[3] = 24 h, 1 µM, compound concentration 1 uM
[4] = 24 h, 10 µM, compound concentration 10 uM
[5] = 48 h, 1 µM, compound concentration 1 uM
[6] = 48 h, 10 µM, compound concentration 10 uM

For `O=C(Nc1cc(-c2ccccc2)nn1-c1ccccc1F)c1ccc([N+](=O)[O-])cc1`, the “Population Apoptotic (%)” value [1] was 28% and 32%, the “Population Fragmented Nuclei (%)” value [1] was 17% and 19% and the “Population Healthy Nuclei (%)” value [1] was 71% and 55%. For the same compound, the “Population Hoechst High Intensity Objects (%)” value [1] was 2% and 8%, the “Population Membrane Permeable-Phenotype (%)” value [1] was 1% and 4% and the “Population Mitochondria Different-Phenotype (%)” value [1] was 1% and 9%. The “Population Mitotic Cells (%)” value [1] was 71% and 67%, the “Population Normal (%)” value [1] was 97% and 91% and the “Population Pyknosed Nuclei (%)” value [1] was 10% and 25%. The “Population Tubulin-Different-Phenotype (%)” value [1] was 22% and 53%, the “Total Cell Count” value [1] was 138 and 160 and the “Population Apoptotic (%)” value [2] was 28% and 45%. The “Population Fragmented Nuclei (%)” value [2] was 10% and 25%, the “Population Healthy Nuclei (%)” value [2] was 66% and 47% and the “Population Hoechst High Intensity Objects (%)” value [2] was 2% and 6%. For the same compound, the “Population Membrane Permeable-Phenotype (%)” value [2] was 1% and 6%, the “Population Mitochondria Different-Phenotype (%)” value [2] was 4% and 3% and the “Population Mitotic Cells (%)” value [2] was 71% and 54%. For the same compound, the “Population Normal (%)” value [2] was 97% and 93%, the “Population Pyknosed Nuclei (%)” value [2] was 22% and 26% and the “Population Tubulin-Different-Phenotype (%)” value [2] was 48% and 77%. The “Total Cell Count” value [2] was 170 and 149, the “Population Apoptotic (%)” value [3] was 53% and 50% and the “Population Fragmented Nuclei (%)” value [3] was 16% and 25%. For the same compound, the “Population Healthy Nuclei (%)” value [3] was 74% and 53%, the “Population Hoechst High Intensity Objects (%)” value [3] was 2% and 7% and the “Population Membrane Permeable-Phenotype (%)” value [3] was 0% and 6%. The “Population Mitochondria Different-Phenotype (%)” value [3] was 0% and 2%, the “Population Mitotic Cells (%)” value [3] was 46% and 50% and the “Population Normal (%)” value [3] was 97% and 92%. The “Population Pyknosed Nuclei (%)” value [3] was 9% and 20%, the “Population Tubulin-Different-Phenotype (%)” value [3] was 18% and 52% and the “Total Cell Count” value [3] was 135 and 156. The “Population Apoptotic (%)” value [4] was 26% and 28%, the “Population Healthy Nuclei (%)” value [4] was 76% and 53% and the “Population Hoechst High Intensity Objects (%)” value [4] was 4% and 6%. For the same compound, the “Population Membrane Permeable-Phenotype (%)” value [4] was 1% and 9%, the “Population Mitochondria Different-Phenotype (%)” value [4] was 7% and 1% and the “Population Mitotic Cells (%)” value [4] was 73% and 72%. For the same compound, the “Population Normal (%)” value [4] was 95% and 93%, the “Population Pyknosed Nuclei (%)” value [4] was 16% and 18% and the “Population Tubulin-Different-Phenotype (%)” value [4] was 49% and 69%. For the same compound, the “Total Cell Count” value [4] was 163 and 147, the “Population Apoptotic (%)” value [5] was 54% and 55% and the “Population Fragmented Nuclei (%)” value [5] was 23% and 30%. The “Population Healthy Nuclei (%)” value [5] was 67% and 53%, the “Population Hoechst High Intensity Objects (%)” value [5] was 7% and the “Population Membrane Permeable-Phenotype (%)” value [5] was 1% and 5%. The “Population Mitochondria Different-Phenotype (%)” value [5] was 0% and 4%, the “Population Mitotic Cells (%)” value [5] was 45% and 44% and the “Population Normal (%)” value [5] was 92%. The “Population Pyknosed Nuclei (%)” value [5] was 8% and 15%, the “Population Tubulin-Different-Phenotype (%)” value [5] was 18% and 54% and the “Total Cell Count” value [5] was 145 and 183. The “Population Apoptotic (%)” value [6] was 66% and 52%, the “Population Fragmented Nuclei (%)” value [6] was 16% and 31% and the “Population Healthy Nuclei (%)” value [6] was 70% and 54%. The “Population Hoechst High Intensity Objects (%)” value [6] was 7% and 5%, the “Population Membrane Permeable-Phenotype (%)” value [6] was 3% and 6% and the “Population Mitochondria Different-Phenotype (%)” value [6] was 3%. The “Population Mitotic Cells (%)” value [6] was 33% and 47%, the “Population Normal (%)” value [6] was 92% and 94% and the “Population Pyknosed Nuclei (%)” value [6] was 12% and 14%. The “Population Tubulin-Different-Phenotype (%)” value [6] was 55% and 66% and the “Total Cell Count” value [6] was 160 and 153.

With `CN(C)C/C=C/C(=O)Nc1ccc(C(=O)N2CCCC(Nc3ncc(Cl)c(-c4c[nH]c5ccccc45)n3)C2)cc1` (stereo not given) the “Population Apoptotic (%)” value [1] was 48% and 46%, the “Population Fragmented Nuclei (%)” value [1] was 15% and 21% and the “Population Healthy Nuclei (%)” value [1] was 64% and 53%. For the same compound, the “Population Hoechst High Intensity Objects (%)” value [1] was 2% and 6%, the “Population Membrane Permeable-Phenotype (%)” value [1] was 2% and 3% and the “Population Mitochondria Different-Phenotype (%)” value [1] was 11% and 13%. For the same compound, the “Population Mitotic Cells (%)” value [1] was 51% and 53%, the “Population Normal (%)” value [1] was 97% and 93% and the “Population Pyknosed Nuclei (%)” value [1] was 19% and 25%. The “Population Tubulin-Different-Phenotype (%)” value [1] was 40%, the “Total Cell Count” value [1] was 152 and 182 and the “Population Apoptotic (%)” value [2] was 59% and 48%. For the same compound, the “Population Fragmented Nuclei (%)” value [2] was 18% and 23%, the “Population Healthy Nuclei (%)” value [2] was 53% and 41% and the “Population Hoechst High Intensity Objects (%)” value [2] was 4% and 8%. The “Population Mitochondria Different-Phenotype (%)” value [2] was 37% and 19%, the “Population Mitotic Cells (%)” value [2] was 40% and 51% and the “Population Normal (%)” value [2] was 95% and 91%. For the same compound, the “Population Pyknosed Nuclei (%)” value [2] was 27% and 35%, the “Population Tubulin-Different-Phenotype (%)” value [2] was 77% and 58% and the “Total Cell Count” value [2] was 140 and 147. For the same compound, the “Population Apoptotic (%)” value [3] was 68% and 37%, the “Population Fragmented Nuclei (%)” value [3] was 25% and 26% and the “Population Healthy Nuclei (%)” value [3] was 48% and 49%. For the same compound, the “Population Hoechst High Intensity Objects (%)” value [3] was 7%, the “Population Membrane Permeable-Phenotype (%)” value [3] was 2% and 10% and the “Population Mitochondria Different-Phenotype (%)” value [3] was 7% and 10%. The “Population Mitotic Cells (%)” value [3] was 31% and 62%, the “Population Normal (%)” value [3] was 92% and the “Population Pyknosed Nuclei (%)” value [3] was 26% and 23%. The “Population Tubulin-Different-Phenotype (%)” value [3] was 40% and 54%, the “Total Cell Count” value [3] was 155 and 181 and the “Population Apoptotic (%)” value [4] was 65% and 47%. The “Population Fragmented Nuclei (%)” value [4] was 13% and 30%, the “Population Healthy Nuclei (%)” value [4] was 49% and 42% and the “Population Hoechst High Intensity Objects (%)” value [4] was 2% and 6%. The “Population Membrane Permeable-Phenotype (%)” value [4] was 0% and 5%, the “Population Mitochondria Different-Phenotype (%)” value [4] was 52% and 35% and the “Population Mitotic Cells (%)” value [4] was 34% and 52%. For the same compound, the “Population Normal (%)” value [4] was 97% and 93%, the “Population Pyknosed Nuclei (%)” value [4] was 37% and 27% and the “Population Tubulin-Different-Phenotype (%)” value [4] was 84% and 72%. The “Total Cell Count” value [4] was 119 and 149, the “Population Apoptotic (%)” value [5] was 63% and 60% and the “Population Fragmented Nuclei (%)” value [5] was 33% and 35%. For the same compound, the “Population Healthy Nuclei (%)” value [5] was 36% and 40%, the “Population Hoechst High Intensity Objects (%)” value [5] was 10% and 8% and the “Population Membrane Permeable-Phenotype (%)” value [5] was 2% and 8%. For the same compound, the “Population Mitochondria Different-Phenotype (%)” value [5] was 20% and 25%, the “Population Mitotic Cells (%)” value [5] was 36% and 40% and the “Population Normal (%)” value [5] was 90% and 91%. The “Population Pyknosed Nuclei (%)” value [5] was 30% and 24%, the “Population Tubulin-Different-Phenotype (%)” value [5] was 48% and 68% and the “Total Cell Count” value [5] was 150 and 158. For the same compound, the “Population Apoptotic (%)” value [6] was 77% and 68%, the “Population Fragmented Nuclei (%)” value [6] was 28% and 27% and the “Population Healthy Nuclei (%)” value [6] was 20% and 41%. For the same compound, the “Population Hoechst High Intensity Objects (%)” value [6] was 14% and 13%, the “Population Membrane Permeable-Phenotype (%)” value [6] was 0% and 17% and the “Population Mitochondria Different-Phenotype (%)” value [6] was 55% and 29%. The “Population Mitotic Cells (%)” value [6] was 22% and 31%, the “Population Normal (%)” value [6] was 85% and 86% and the “Population Pyknosed Nuclei (%)” value [6] was 51% and 30%. The “Population Tubulin-Different-Phenotype (%)” value [6] was 66% and 80% and the “Total Cell Count” value [6] was 103 and 130.
